The target of test [1] is T1, Tryptophan 5-hydroxylase 1 (Rattus norvegicus) (UniProt P09810).
T1 sequence (whole entry): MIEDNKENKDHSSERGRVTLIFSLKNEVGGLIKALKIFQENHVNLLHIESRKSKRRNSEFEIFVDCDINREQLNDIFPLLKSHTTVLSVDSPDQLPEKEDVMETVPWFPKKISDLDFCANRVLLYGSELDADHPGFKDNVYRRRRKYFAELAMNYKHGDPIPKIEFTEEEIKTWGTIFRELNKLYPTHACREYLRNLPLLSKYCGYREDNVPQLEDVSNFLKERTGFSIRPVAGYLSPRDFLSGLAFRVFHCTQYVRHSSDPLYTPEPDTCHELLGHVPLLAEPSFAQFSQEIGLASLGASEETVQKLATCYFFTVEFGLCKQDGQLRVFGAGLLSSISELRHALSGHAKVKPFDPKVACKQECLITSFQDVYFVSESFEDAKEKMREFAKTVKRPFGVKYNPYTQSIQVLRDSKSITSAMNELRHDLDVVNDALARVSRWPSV
Description: Compound was tested for its effect on NSD 1015 induced accumulation of 5-HTP(ng/g) in rats in corpus striatum at a dosage of 32 umol/kg. It counts as functional, tissue-based. A digest of the protocol: (§1)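 Rats given test drug s.c. in the neck as hydrochloride (5 mL/kg), not reserpine-pretreated; 30 min later NSD 1015 (60 mg/kg, i.e. 287 μmol/kg sc), killed 30 min after that. Brain regions dissected. 5-HTP measured by ion-pair reversed-phase HPLC with electrochemical detection. Mean ± SEM, n = 15 controls, 3–5 per dose; ANOVA with Dunnett's t test vs controls.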

For test [2], the system named is Rattus norvegicus. Description: No of rats exhibiting 5-HT motor syndrome tested in reserpinized rats at a subcutaneous dose of 3.2 umol/kg; 0 rats out of 5 showed activity. Type of test: functional.
The test system of test [3] is Rattus norvegicus. Description: No of rats exhibiting 5-HT motor syndrome tested in reserpinized rats at a subcutaneous dose of 1.0 umol/kg; o rats out of 3 showed activity. It counts as functional.
Test [4] addresses T1, Tryptophan 5-hydroxylase 1 (Rattus norvegicus). The test is described as follows: Compound was tested for its effect on NSD 1015 induced accumulation of 5-HTP(ng/g) in rats in corpus striatum at a dosage of 10 umol/kg. It counts as functional. A digest of the protocol:
as §1

The target is the same in test [5]. The test is described as follows: Compound was tested for its effect on NSD 1015 induced accumulation of 5-HTP(ng/g) in rats in corpus striatum at a dosage of 3.2 umol/kg. It counts as functional. A digest of the protocol:
as §1

Test [6] has the same target. Description: Compound was tested for its effect on NSD 1015 induced accumulation of 5-HTP(ng/g) in rats in corpus striatum at a dosage of 1.0 umol/kg. Type of test: functional. Put shortly: as §1
The target is the same in test [7]. The test is described as follows: Compound was tested for its effect on NSD 1015 induced accumulation of 5-HTP(ng/g) in rats in limbic system at a dosage of 32 umol/kg. Type of test: functional, tissue-based. A digest of the protocol:
as §1

The target is the same in test [8]. The test is described as follows: Compound was tested for its effect on NSD 1015 induced accumulation of 5-HTP(ng/g) in rats in limbic system at a dosage of 3.2 umol/kg. It counts as functional, tissue-based. A digest of the protocol:
as §1

The target is the same in test [9]. Description: Compound was tested for its effect on NSD 1015 induced accumulation of 5-HTP(ng/g) in rats in limbic system at a dosage of 10 umol/kg. Type of test: functional, tissue-based. Put shortly: as §1
Test [10] shares this target. Description: Approximate dose levels for a half maximal reduction of 5-HTP levels. It counts as functional. Put shortly: as §1
In test [11] the target is T2, 5-hydroxytryptamine receptor 1A (Rattus norvegicus, UniProt P19327).
T2 sequence (P19327 whole entry): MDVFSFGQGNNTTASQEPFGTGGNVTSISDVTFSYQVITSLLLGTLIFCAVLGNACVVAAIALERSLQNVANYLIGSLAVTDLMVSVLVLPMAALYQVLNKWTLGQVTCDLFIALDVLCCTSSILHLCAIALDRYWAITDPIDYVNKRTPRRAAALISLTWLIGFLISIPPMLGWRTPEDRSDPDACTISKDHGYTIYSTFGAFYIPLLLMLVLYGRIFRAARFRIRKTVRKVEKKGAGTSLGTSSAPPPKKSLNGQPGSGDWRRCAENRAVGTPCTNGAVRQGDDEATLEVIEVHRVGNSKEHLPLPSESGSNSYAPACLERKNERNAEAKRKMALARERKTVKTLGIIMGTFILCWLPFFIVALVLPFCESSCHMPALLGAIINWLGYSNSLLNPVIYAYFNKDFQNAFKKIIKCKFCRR
Description: Concentration of compound required to inhibit cortical 5-hydroxytryptamine 1A receptor binding sites in rat brain was evaluated. It counts as tissue-based.

Test [12] deals with T1, Tryptophan 5-hydroxylase 1 (Rattus norvegicus). The test is described as follows: Compound was tested for its effect on NSD 1015 induced accumulation of 5-HTP(ng/g) in rats in limbic system at a dosage of 1.0 umol/kg. It counts as functional, tissue-based. A digest of the protocol:
as §1

Test [13] has as its system Rattus norvegicus. Description: No of rats exhibiting 5-HT motor syndrome tested in reserpinized rats at a subcutaneous dose of 10 umol/kg; 4 rats out of 5 showed activity. Type of test: functional.
For test [14], the target named is T1, Tryptophan 5-hydroxylase 1 (Rattus norvegicus). The test is described as follows: Compound was tested for its effect on NSD 1015 induced accumulation of 5-HTP(ng/g) in rats in limbic system at a dosage of 0.10 umol/kg. It counts as functional, tissue-based. Put shortly: as §1
Test [15] shares this target. Description: Compound was tested for its effect on NSD 1015 induced accumulation of 5-HTP(ng/g) in rats in limbic system at a dosage of 0.32 umol/kg. Type of test: functional, tissue-based. A digest of the protocol:
as §1

For test [16] the target is unchanged. Description: Compound was tested for its effect on NSD 1015 induced accumulation of 5-HTP(ng/g) in rats in limbic system at a dosage of 0.032 umol/kg. It counts as functional. Put shortly:
as §1

Test [17] concerns Rattus norvegicus. The test is described as follows: No of rats exhibiting 5-HT motor syndrome tested in reserpinized rats at a subcutaneous dose of a. 0.1 umol/kg; 0 rats out of 4 showed activity. It counts as functional.
The target of test [18] is T1, Tryptophan 5-hydroxylase 1 (Rattus norvegicus). The test is described as follows: Compound was tested for its effect on NSD 1015 induced accumulation of 5-HTP in rats in corpus striatum at a dosage of 0.32 umol/kg. Type of test: functional, tissue-based. Put shortly:
as §1

For test [19], the system named is Rattus norvegicus. The test is described as follows: No of rats exhibiting 5-HT motor syndrome tested in reserpinized rats at a subcutaneous dose of 0.32 umol/kg; 4 rats out of 4 showed activity. Type of test: functional.
In test [20] the target is T1, Tryptophan 5-hydroxylase 1 (Rattus norvegicus). The test is described as follows: Compound was tested for its effect on NSD 1015 induced accumulation of 5-HTP(ng/g) in rats in corpus striatum at a dosage of 0.032 umol/kg. Type of test: functional. A digest of the protocol: as §1
Test [21] has the same target. The test is described as follows: Compound was tested for its effect on NSD 1015 induced accumulation of 5-HTP in rats corpus striatum at a dosage of 0.10 umol/kg. It counts as functional, tissue-based. A digest of the protocol: as §1
The subject of test [22] is Rattus norvegicus. The test is described as follows: Number of rats exhibiting 5-HT motor syndrome in reserpinized rats at a subcutaneous dose of 1.0 umol/kg; 0 rats out of 3 showed activity. Type of test: functional.
In test [23] the test system is Rattus norvegicus. The test is described as follows: No of rats exhibiting 5-HT motor syndrome tested in reserpinized rats at a subcutaneous dose of 3.2 umol/kg; 0 rats out of 4 showed activity. Type of test: functional.
The subject of test [24] is Rattus norvegicus. The test is described as follows: No of rats exhibiting 5-HT motor syndrome rats tested in reserpinized rats at a subcutaneous dose of 10 umol/kg; 4 rats out of 4. It counts as functional.
Test [25] has as its target T1, Tryptophan 5-hydroxylase 1 (Rattus norvegicus). The test is described as follows: Compound was tested for its effects on NSD 1015 induced accumulation of 5-HTP(ng/g) in rats in limbic system at a dosage of 0.10 umol/kg. Type of test: functional, tissue-based. Put shortly:
as §1

In test [26] the test system is Rattus norvegicus. Description: No of rats exhibiting 5-HT motor syndrome rats tested in reserpinized rats at a subcutaneous dose of 32 umol/kg; 3 rats out of 3. Type of test: functional.
Test [27] relates to Rattus norvegicus. Description: No of rats exhibiting 5-HT motor syndrome tested in reserpinized rats at a subcutaneous dose of 32 umol/kg; 4 rats out of 4 showed activity. Type of test: functional.
The subject of test [28] is Rattus norvegicus. Description: No of rats exhibiting 5-HT motor syndrome tested in reserpinized rats at a subcutaneous dose of 10 umol/kg; 0 rats out of 4 showed activity. Type of test: functional.

As for `CCN(CC)[C@H]1CCc2cccc(O)c2C1`, the Activity is 46 ng/g in [1]; 0 in the test on Rattus norvegicus [2]; 0 in the test on Rattus norvegicus [3]; 55 ng/g in [4]; 74 ng/g in test [5]; 85 ng/g in test [6]. Moreover, the Activity in test [7] came out at 74 ng/g; in [8], 107 ng/g; in test [9], 86 ng/g; in [12], 135 ng/g; in the test on Rattus norvegicus [13], 4. In test [10], it took a dose of 3 µmol/kg to reach the 50% effect level (ED50). In test [11], this molecule gave a concentration for half-maximal inhibition (IC50) of 114 nM.
As to `CCCN(CCC)[C@@H]1CCc2cccc(O)c2C1`, the Activity in test [14] is 119 ng/g; in test [15], 86 ng/g; in [16] it was 163 ng/g; in the test with Rattus norvegicus [17], 0; in [18] it was 52 ng/g; in the test with Rattus norvegicus [19], 4. Further, the Activity in [20] stood at 87 ng/g; in test [21], 78 ng/g. For the same molecule, the median effective dose (ED50) in test [10] amounted to 0.1 µmol/kg.
For `CN(C)[C@@H]1CCc2cccc(O)c2C1`, the Activity was 130 ng/g in test [15]; 0 in the test with Rattus norvegicus [22]; 0 in the test with Rattus norvegicus [23]; 44 ng/g in test [4]; 67 ng/g in test [5]; 76 ng/g in [6]. Further, the Activity is 79 ng/g in test [18]; 90 ng/g in [8]; 4 with Rattus norvegicus [24]; 172 ng/g in [25]; 3 in the test with Rattus norvegicus [26]; 89 ng/g in test [9]. The values for the Activity in [12] and in test [21] were 110 ng/g and 88 ng/g, respectively. In addition, in test [10], it took a dose of 1 µmol/kg to reach the 50% effect level (ED50). This molecule also gave an IC50 in test [11] of 75 nM.
For the molecule `CCCCN(CCCC)[C@@H]1CCc2cccc(O)c2C1`, the Activity in test [1] stood at 63 ng/g; in the test on Rattus norvegicus [27] it was 4; in test [4], 80 ng/g; in test [7], 106 ng/g; in [9], 145 ng/g; in the test with Rattus norvegicus [28] it was 0. In [10], this molecule yielded a 50% effective dose (ED50) of 20 µmol/kg. In addition, the half-inhibitory concentration (IC50) in test [11] is 109 nM.

For the origin of these results see ChEMBL document CHEMBL1124440, “Resolved N,N-dialkylated 2-amino-8-hydroxytetralins: stereoselective interactions with 5-HT1A receptors in the brain” (J Med Chem, 1989).
